{"source": "ChEMBL document CHEMBL1152541", "about": "“Staurosporine tethered peptide ligands that target cAMP-dependent protein kinase (PKA): optimization and selectivity profiling” (Bioorg Med Chem, 2009)", "key": {"[1]": {"molecular_target": "Tyrosine-protein kinase receptor UFO (Homo sapiens) (UniProt P30530)", "experiment": "Binding affinity to human AXL at 500 nM by cell-based competition binding assay relative to control in presence of DTT", "outline": "(§1)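 Kinase binding profiling ran on a commercial (Ambit) competitive binding screen against a panel of 90 kinases. The screen used reducing conditions with 7.5 mM DTT. To withstand the DTT, the bivalent ligand was tested as its amide isostere, with the disulfide replaced. A staurosporine derivative carrying a 3 β-alanine linker was run as the reference compound.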"}, "[2]": {"molecular_target": "T1, Protein kinase C epsilon type (Homo sapiens) (UniProt Q02156)", "T1 sequence (whole entry)": "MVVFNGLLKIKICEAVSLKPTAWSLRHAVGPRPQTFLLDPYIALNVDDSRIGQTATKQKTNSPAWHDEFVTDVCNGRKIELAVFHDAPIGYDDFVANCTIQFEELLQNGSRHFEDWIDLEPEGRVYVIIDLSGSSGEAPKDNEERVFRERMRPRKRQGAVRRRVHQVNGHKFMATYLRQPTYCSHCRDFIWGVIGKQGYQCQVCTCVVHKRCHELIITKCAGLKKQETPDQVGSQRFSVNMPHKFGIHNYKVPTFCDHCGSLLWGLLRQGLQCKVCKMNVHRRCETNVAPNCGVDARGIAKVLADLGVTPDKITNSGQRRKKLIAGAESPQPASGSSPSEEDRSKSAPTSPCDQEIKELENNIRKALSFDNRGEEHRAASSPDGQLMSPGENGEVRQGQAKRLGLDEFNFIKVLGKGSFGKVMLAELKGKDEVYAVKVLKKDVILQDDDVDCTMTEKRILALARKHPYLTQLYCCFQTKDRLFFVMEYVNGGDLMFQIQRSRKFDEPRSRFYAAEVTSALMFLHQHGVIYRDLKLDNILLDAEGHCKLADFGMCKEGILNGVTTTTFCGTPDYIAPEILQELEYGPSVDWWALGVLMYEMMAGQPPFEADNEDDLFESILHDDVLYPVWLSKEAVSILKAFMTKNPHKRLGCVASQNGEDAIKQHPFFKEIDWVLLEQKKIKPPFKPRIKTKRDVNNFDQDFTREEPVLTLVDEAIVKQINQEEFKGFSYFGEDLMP", "experiment": "Binding affinity to human PRKCepsilon at 500 nM by cell-based competition binding assay relative to control in presence of DTT"}, "[3]": {"molecular_target": "3-phosphoinositide-dependent protein kinase 1 (Homo sapiens) (UniProt O15530)", "sequence (O15530 whole entry, looked up)": "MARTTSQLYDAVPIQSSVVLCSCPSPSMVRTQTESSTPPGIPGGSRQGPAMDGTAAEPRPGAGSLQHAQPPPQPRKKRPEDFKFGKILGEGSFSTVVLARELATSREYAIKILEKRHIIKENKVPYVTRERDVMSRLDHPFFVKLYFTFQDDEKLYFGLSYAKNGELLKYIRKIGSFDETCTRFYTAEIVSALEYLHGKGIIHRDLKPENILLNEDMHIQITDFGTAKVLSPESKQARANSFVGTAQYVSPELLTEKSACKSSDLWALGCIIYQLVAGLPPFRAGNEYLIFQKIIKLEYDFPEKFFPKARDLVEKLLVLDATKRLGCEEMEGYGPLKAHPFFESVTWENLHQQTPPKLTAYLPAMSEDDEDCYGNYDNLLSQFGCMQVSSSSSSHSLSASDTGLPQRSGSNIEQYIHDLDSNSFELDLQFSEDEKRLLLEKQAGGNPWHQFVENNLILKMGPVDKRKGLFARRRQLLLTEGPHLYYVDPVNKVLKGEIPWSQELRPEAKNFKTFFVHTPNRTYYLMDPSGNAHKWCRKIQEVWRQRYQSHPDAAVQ", "experiment": "Ratio of compound to staurosporine binding affinity to PDK1 in presence of DTT"}, "[4]": {"molecular_target": "T2, Serine/threonine-protein kinase STK11 (Homo sapiens) (UniProt Q15831)", "T2 sequence (whole entry)": "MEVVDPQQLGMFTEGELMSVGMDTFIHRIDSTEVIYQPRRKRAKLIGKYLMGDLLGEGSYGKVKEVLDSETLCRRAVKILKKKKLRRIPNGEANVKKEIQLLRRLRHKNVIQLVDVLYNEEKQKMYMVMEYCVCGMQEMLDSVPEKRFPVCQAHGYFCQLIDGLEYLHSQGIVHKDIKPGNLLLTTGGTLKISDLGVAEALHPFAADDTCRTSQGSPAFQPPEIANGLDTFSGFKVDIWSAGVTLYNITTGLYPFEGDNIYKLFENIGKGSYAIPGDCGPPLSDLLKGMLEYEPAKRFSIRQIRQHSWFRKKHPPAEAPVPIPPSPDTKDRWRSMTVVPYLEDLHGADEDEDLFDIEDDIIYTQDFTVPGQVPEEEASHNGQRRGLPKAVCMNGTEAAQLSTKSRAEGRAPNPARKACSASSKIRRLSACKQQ", "experiment": "Binding affinity to human LKB1 at 500 nM by cell-based competition binding assay relative to control in presence of DTT", "outline": "(§2)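 Competition binding screen (Ambit) across a panel of 90 kinases, scoring test ligand displacement of each kinase's binding relative to control. The screen ran under reducing conditions with 7.5 mM DTT.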"}, "[5]": {"molecular_target": "MAP kinase-activated protein kinase 2 (Homo sapiens) (UniProt P49137)", "sequence (P49137 whole entry, looked up)": "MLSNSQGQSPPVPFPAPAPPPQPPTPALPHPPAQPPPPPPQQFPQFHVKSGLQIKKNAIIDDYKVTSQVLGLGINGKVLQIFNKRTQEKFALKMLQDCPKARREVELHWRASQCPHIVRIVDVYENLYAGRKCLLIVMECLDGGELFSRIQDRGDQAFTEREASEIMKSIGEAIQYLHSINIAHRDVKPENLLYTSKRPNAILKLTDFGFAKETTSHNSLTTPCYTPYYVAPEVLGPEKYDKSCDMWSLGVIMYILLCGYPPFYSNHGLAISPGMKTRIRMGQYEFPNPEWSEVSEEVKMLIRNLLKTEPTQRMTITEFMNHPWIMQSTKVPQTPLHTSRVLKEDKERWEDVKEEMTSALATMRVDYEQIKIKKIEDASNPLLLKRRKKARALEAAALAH", "experiment": "Binding affinity to human MAPKAPK2 at 500 nM by cell-based competition binding assay relative to control in presence of DTT", "outline": "as §2"}, "[6]": {"molecular_target": "RAF proto-oncogene serine/threonine-protein kinase (Homo sapiens) (UniProt P04049)", "sequence (P04049 whole entry)": "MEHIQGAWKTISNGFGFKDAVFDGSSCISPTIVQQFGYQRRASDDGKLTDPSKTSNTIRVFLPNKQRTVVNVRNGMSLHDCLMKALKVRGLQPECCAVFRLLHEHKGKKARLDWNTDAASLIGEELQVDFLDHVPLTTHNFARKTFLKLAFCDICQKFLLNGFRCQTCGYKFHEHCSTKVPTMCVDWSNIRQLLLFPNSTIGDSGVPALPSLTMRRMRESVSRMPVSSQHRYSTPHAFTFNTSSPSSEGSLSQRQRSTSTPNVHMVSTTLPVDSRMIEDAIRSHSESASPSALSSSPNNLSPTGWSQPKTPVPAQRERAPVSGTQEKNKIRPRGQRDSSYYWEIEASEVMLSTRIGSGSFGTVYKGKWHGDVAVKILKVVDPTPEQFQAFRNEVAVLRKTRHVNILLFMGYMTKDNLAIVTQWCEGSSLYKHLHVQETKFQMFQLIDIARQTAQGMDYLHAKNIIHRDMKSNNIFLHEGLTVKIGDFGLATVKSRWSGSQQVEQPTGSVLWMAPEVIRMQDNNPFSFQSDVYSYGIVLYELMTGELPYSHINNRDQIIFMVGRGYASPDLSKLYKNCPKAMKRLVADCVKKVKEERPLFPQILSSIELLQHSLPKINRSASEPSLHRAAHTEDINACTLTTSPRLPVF", "experiment": "Binding affinity to human RAF1 at 500 nM by cell-based competition binding assay relative to control in presence of DTT"}, "[7]": {"molecular_target": "Tyrosine-protein kinase ABL1 (Homo sapiens) (UniProt P00519)", "sequence (P00519 whole entry)": "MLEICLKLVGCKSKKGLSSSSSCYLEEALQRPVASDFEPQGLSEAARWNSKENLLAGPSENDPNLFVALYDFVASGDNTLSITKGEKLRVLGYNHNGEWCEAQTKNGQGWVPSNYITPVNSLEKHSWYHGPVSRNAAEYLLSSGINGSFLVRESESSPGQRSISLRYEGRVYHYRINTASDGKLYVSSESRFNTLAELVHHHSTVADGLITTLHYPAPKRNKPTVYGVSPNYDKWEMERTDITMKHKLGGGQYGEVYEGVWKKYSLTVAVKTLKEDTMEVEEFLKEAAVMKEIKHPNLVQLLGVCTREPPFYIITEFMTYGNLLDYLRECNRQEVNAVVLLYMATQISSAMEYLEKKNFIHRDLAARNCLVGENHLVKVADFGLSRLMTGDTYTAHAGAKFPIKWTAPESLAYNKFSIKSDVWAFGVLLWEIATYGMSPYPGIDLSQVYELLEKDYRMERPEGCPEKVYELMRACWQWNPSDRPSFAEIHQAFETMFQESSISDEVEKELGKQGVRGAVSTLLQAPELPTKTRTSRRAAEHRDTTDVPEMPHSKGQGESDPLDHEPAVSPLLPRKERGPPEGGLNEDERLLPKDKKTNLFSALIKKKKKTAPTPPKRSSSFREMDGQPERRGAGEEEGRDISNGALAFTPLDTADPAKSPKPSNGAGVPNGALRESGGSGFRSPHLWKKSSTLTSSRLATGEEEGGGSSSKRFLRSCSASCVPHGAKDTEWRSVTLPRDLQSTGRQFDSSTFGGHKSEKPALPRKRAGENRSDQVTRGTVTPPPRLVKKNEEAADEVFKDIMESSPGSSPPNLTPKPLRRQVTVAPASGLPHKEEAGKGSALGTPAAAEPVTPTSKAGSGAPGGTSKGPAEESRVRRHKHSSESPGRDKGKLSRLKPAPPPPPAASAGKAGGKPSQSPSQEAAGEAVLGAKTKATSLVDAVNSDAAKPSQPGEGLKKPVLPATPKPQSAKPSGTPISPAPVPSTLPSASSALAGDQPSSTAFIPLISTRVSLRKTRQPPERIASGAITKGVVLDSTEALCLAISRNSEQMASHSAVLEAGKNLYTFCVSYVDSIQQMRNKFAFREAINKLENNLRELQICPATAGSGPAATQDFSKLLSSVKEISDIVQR", "experiment": "Binding affinity to human ABL1 at 200 nM by cell-based competition binding assay relative to control in presence of DTT", "outline": "as §1"}, "[8]": {"molecular_target": "MAP kinase-activated protein kinase 2 (Homo sapiens) (UniProt P49137)", "experiment": "Binding affinity to human MAPKAPK2 at 200 nM by cell-based competition binding assay relative to control in presence of DTT", "outline": "as §2"}, "[9]": {"molecular_target": "Mast/stem cell growth factor receptor Kit (Homo sapiens) (UniProt P10721)", "sequence (P10721 whole entry)": "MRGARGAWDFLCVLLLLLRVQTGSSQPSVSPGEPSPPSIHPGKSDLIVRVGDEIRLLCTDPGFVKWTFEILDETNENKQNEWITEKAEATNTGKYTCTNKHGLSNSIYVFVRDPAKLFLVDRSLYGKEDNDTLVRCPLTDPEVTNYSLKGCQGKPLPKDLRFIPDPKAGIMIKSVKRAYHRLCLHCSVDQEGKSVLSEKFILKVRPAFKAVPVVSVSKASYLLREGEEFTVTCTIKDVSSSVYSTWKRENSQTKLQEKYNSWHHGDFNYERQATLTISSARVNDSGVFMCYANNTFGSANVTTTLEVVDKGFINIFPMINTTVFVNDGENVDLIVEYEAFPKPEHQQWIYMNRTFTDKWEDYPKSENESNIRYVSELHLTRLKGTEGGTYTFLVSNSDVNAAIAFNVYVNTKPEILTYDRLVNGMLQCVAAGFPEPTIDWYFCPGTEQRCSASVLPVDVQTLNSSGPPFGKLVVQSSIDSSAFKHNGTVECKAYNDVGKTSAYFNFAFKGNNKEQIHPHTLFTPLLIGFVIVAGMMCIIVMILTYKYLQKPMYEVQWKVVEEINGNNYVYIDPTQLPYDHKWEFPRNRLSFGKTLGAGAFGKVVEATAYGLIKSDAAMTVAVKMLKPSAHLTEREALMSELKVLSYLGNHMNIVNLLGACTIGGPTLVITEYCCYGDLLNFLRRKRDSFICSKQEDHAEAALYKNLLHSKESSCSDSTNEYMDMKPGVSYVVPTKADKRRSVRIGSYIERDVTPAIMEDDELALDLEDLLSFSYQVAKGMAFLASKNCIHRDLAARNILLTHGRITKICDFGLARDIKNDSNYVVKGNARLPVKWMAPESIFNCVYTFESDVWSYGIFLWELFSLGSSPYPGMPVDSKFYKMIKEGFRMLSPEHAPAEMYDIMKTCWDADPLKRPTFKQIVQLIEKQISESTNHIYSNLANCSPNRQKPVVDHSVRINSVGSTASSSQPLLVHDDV", "experiment": "Binding affinity to human KIT at 200 nM by cell-based competition binding assay relative to control in presence of DTT", "outline": "as §2"}, "[10]": {"molecular_target": "T3, Serine/threonine-protein kinase Chk1 (Homo sapiens) (UniProt O14757)", "T3 sequence (whole entry)": "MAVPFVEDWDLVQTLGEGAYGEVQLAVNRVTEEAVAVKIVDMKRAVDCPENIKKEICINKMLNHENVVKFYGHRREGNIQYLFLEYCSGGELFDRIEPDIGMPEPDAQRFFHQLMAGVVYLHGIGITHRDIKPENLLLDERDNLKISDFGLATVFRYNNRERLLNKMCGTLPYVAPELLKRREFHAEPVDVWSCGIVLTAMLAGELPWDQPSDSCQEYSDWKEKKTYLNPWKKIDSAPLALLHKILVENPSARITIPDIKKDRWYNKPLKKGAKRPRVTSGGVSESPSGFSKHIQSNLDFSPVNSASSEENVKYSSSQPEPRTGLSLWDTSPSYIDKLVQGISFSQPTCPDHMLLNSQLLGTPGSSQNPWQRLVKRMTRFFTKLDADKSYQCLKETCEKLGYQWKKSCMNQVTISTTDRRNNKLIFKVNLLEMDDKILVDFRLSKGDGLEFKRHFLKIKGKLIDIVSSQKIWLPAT", "experiment": "Binding affinity to human CHEK1 at 200 nM by cell-based competition binding assay relative to control in presence of DTT", "outline": "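Commercial (Ambit) competitive kinase-binding panel of 90 kinases measured the binding profile. Run under reducing conditions of 7.5 mM DTT. Binding is expressed relative to control.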"}, "[11]": {"molecular_target": "Mitogen-activated protein kinase 9 (Homo sapiens) (UniProt P45984)", "experiment": "Binding affinity to human JNK2 at 50 nM by cell-based competition binding assay relative to control in presence of DTT", "outline": "as §2"}, "[12]": {"molecular_target": "Proto-oncogene tyrosine-protein kinase receptor Ret (Homo sapiens) (UniProt P07949)", "sequence (P07949 whole entry)": "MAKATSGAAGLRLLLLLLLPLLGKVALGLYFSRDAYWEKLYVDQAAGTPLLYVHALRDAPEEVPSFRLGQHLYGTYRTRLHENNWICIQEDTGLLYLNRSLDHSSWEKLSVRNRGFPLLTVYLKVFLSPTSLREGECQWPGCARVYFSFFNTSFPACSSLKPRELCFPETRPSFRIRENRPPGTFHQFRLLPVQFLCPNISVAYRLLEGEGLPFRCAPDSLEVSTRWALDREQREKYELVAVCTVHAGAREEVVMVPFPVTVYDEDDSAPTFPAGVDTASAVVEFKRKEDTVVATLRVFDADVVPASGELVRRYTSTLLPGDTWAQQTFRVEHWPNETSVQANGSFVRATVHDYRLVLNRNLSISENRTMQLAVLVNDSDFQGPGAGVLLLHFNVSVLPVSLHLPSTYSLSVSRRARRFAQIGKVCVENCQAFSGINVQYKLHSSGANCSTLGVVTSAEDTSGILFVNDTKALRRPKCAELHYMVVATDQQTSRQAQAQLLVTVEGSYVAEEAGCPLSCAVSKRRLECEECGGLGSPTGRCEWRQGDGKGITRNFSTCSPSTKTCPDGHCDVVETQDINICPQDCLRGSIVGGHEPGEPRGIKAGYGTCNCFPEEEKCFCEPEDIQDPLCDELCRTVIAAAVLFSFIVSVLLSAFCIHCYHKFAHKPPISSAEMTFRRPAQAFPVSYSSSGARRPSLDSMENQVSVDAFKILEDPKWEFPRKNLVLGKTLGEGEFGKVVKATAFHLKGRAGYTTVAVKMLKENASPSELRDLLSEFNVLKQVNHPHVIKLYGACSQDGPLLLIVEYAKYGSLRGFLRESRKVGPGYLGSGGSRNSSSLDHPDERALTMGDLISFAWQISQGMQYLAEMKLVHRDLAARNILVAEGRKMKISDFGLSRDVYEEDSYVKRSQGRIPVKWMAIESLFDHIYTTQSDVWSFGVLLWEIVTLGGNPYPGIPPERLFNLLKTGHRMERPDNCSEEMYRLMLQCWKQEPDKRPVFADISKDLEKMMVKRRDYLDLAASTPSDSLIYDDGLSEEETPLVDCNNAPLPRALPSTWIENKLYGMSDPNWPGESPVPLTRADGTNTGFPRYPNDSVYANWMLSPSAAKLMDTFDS", "experiment": "Binding affinity to human RET at 50 nM by cell-based competition binding assay relative to control in presence of DTT"}, "[13]": {"system": "Mast/stem cell growth factor receptor Kit (Homo sapiens), P10721 [V559D,T670I]", "sequence (P10721 whole entry V559D/T670I)": "as the sequence (P10721 whole entry) above, with V559D, T670I counted along it", "experiment": "Binding affinity to human KIT V559D,T670I mutant at 50 nM by cell-based competition binding assay relative to control in presence of DTT", "outline": "as §2"}}, "note": "*1 amine or outer side, *2 acyl side, *3 side chain or, on linkers, in order; H or OH if unused. Where a SMILES comes first, the peptide text is derived from it. Bridges are numbered along the chain shown (N, C = ends). [ ]: non-standard residue; d: D form. The star is where a group is joined. Staurosporine = CO[C@@H]1[C@H](N(C)*)C[C@H]2O[C@]1(C)n1c3ccccc3c3c4c(c5c6ccccc6n2c5c31)C(=O)NC4; Suc = O=C(CCC(=O)[*:2])[*:1]; Dap = NC[C@H](N)C(=O)O; βAla = NCCC(=O)O", "data": [{"smiles": "CO[C@@H]1[C@H](N(C)C(=O)CCC(=O)NCCC(=O)NCCC(=O)NCCC(N)=O)C[C@H]2O[C@]1(C)n1c3ccccc3c3c4c(c5c6ccccc6n2c5c31)C(=O)NC4", "values": [{"measurement": "Activity", "setting": "[1]", "result": 8, "unit": "%"}, {"measurement": "Activity", "setting": "[2]", "result": 0.6, "unit": "%"}, {"measurement": "Selectivity ratio", "setting": "[3]", "result": 52}, {"measurement": "Activity", "setting": "[4]", "result": 41, "unit": "%"}, {"measurement": "Activity", "setting": "[5]", "result": 100, "unit": "%"}, {"measurement": "Activity", "setting": "[6]", "result": 73, "unit": "%"}]}, {"smiles": "CO[C@@H]1[C@H](N(C)C(=O)CCC(=O)NCCC(=O)NCCC(=O)NCCC(=O)NCCC(=O)NCCC(=O)NCCC(=O)NCCC(=O)N[C@H]2CSSC[C@@H](C(=O)NCC(N)=O)NC(=O)CNC(=O)[C@H](Cc3ccccc3)NC(=O)[C@H](C(C)C)NC(=O)[C@H](CCCNC(=N)N)NC(=O)[C@H](Cc3ccccc3)NC(=O)[C@H](C(C)C)NC2=O)C[C@H]2O[C@]1(C)n1c3ccccc3c3c4c(c5c6ccccc6n2c5c31)C(=O)NC4", "note": "({Staurosporine-Suc-βAla-βAla-βAla-βAla-βAla-βAla-βAla}-CVFRVFGCG-NH2; disulfide 1-8)", "values": [{"measurement": "Activity", "setting": "[7]", "result": 100, "unit": "%"}, {"measurement": "Activity", "setting": "[8]", "result": 100, "unit": "%"}, {"measurement": "Activity", "setting": "[9]", "result": 39, "unit": "%"}, {"measurement": "Activity", "setting": "[10]", "result": 60, "unit": "%"}]}, {"smiles": "CO[C@@H]1[C@H](N(C)C(=O)CCC(=O)NCCC(=O)NCCC(=O)NCCC(=O)NCCC(=O)NCCC(=O)NCCC(=O)NCCC(=O)N[C@H]2CNC(=O)C[C@@H](C(N)=O)NC(=O)CNC(=O)[C@H](Cc3ccccc3)NC(=O)[C@H](C(C)C)NC(=O)[C@H](CCCNC(=N)N)NC(=O)[C@H](Cc3ccccc3)NC(=O)[C@H](C(C)C)NC2=O)C[C@H]2O[C@]1(C)n1c3ccccc3c3c4c(c5c6ccccc6n2c5c31)C(=O)NC4", "note": "({Staurosporine-Suc-βAla-βAla-βAla-βAla-βAla-βAla-βAla}-[Dap]VFRVFGD-NH2; lactam 1-8)", "values": [{"measurement": "Activity", "setting": "[11]", "result": 88, "unit": "%"}, {"measurement": "Activity", "setting": "[12]", "result": 94, "unit": "%"}, {"measurement": "Activity", "setting": "[13]", "result": 59, "unit": "%"}]}]}
